Lung fibro prol: blocks proliferation of human lung fibroblasts; LL 47 human lung fibroblast viability, ATP luminescence; hits give low values; viability, % at 10 µM; actives 1.1% (n = 85,000);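 active = viability at or below 50% in the single dose screen; inactive = viability above 50%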;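 also: compound exposure lasted 72 h before the ATP readout; 100% = median luminescence of untreated cell-only wells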
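Material: human lung fibroblast line LL 47, low passage; Evaluation: viability percentage against median untreated-cell control; Buffer or medium: 15% FBS in IMEM; Incubation: 72 h compound exposure at 37 °C after overnight plating; Dosing: 0.1% DMSO in all compound wells; Measured by: CellTiter-Glo luminescence.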
HUVEC prolif 384: inhibitors of human endothelial cell proliferation. HUVEC proliferation, CellTiter-Glo luminescence, 72 h; hits give low values. viability, % at 10 µM (by protocol). actives 1.1% (n = 86,000). AID 648;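 active = viability at or below 30%; inactive = viability above 30%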;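 also: 100% = median luminescence of DMSO-only cell control wells on each plate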
HCT116 bCat-KO: beta-catenin-lacking colon tumor cell growth suppression. viability, % at 10 µM. HCT116 beta-catenin knockout viability, CellTiter-Glo, 60 h; hits give low values. actives 1.5% (n = 140,000). AID 818;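 active = viability at or under a set limit, the compound median less 4 SD, cut at about 6% in these data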;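 also: 0% = Hyamine 1622 control at 20 µM and 100% = untreated cell control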
H69AR inhibit: blocks growth of human H69AR lung tumor cells; H69AR lung tumor viability, ATP luminescence, 72 h; hits give low values; viability, % at 10 µM; actives 6% (n = 85,000);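 active = viability at or below 40%; inactive = viability above 40%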;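 also: multidrug resistant small cell line overexpressing MRP-1 efflux transporter; 100% = mean luminescence of untreated control wells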
HCT116 PTEN-null: PTEN-deleted cell growth suppression; HCT116 PTEN-null viability, CellTiter-Glo, 60 h; hits give low values; viability, % at 10 µM; AID 827; actives 1.2% (n = 140,000);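 active = viability at or below a set limit, 4 SD under the median of all tested compounds, cut at about 3.7% in these data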;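 also: PTEN knockout HCT116 line with beta catenin targeted HCT116 as companion control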
Starred values were filed as active, the others as inactive; / = not tested or not shown. The full list was thinned out, with hits kept by preference.

SMILES | Lung fibro prol | HUVEC prolif 384 | HCT116 bCat-KO | H69AR inhibit | HCT116 PTEN-null
Cc1ccc(Nc2cc(C)nc3nnnn23)cc1 | 101.1 | 95.2 | 103.3 | 97.2 | 96.8
CCN(CC)C(=O)C1=C(C)Nc2nnnn2C1c1cccnc1 (configuration not stated) | 101.4 | 103.7 | 89.9 | 88.2 | 101.5
Cc1nnc(C)c2c(C)n(C(c3ccccc3)c3ccccc3)c(C)c12 | 106.5 | 77.2 | 71.3 | 25.5* | 63.9
Cc1cccc(OCC2=NS(=O)(=O)c3ccccc3N2)c1 | 101.6 | 100.4 | 110.1 | / | 92.8
COc1ccc2c(CC(=O)OCC(=O)c3ccc(F)cc3)coc2c1 | 101.9 | 94.7 | 83.3 | 106.0 | 90.8
CC(C)OCCCN1C(=O)c2[nH]nc(-c3ccccc3O)c2C1c1cccc(Cl)c1 (configuration not stated) | 86.1 | 5.7* | 40.4 | 6.5* | 18.8
NS(=O)(=O)c1cccc(NC(=O)CN2CCN(Cc3ccc4c(c3)OCO4)CC2)c1 | / | / | 99.0 | / | 96.1
COc1ccc(C(CCNCc2ccccc2)c2ccc(F)cc2)cc1 (configuration not stated) | / | / | 2.0* | / | 2.4*
Cc1nn(-c2ccccc2)c(Cl)c1C1C(C#N)=C(N)OC2=C1C(=O)CC(C)(C)C2 (configuration not stated) | 71.1 | 55.5 | 73.9 | 8.8* | 74.5
COc1ccc(CS(=O)(=O)/C(Cl)=C(/Cl)C(=O)Nc2ccc(OC)nc2)cc1 | 4.8* | 2.6* | 6.5 | 0.0* | 4.1
Cc1[nH]c2ccccc2c1C1(O)C(=O)N(C(C)C)c2ccccc21 (configuration not stated) | 91.4 | 92.0 | 94.8 | 47.0 | 94.6
CCOc1ccc2nc(NC(=O)CSc3nc4cccnc4n3C)sc2c1 | 96.7 | 68.4 | 80.8 | 26.5* | 74.0
COc1cc2c(N3CCOCC3)cc(O)c(CC(=O)Nc3ccccc3)c2cc1OC | 48.2* | 85.7 | 99.3 | 82.5 | 103.7
O=c1oc2ccccc2cc1N1CCOCC1 | / | / | 93.6 | / | 102.7
C=C(C(=O)c1ccccc1)C(C)CC(=O)c1ccccc1 (configuration not stated) | / | / | 2.1* | / | 1.5*
O=C(c1ccccc1OCc1ccccc1Br)N1CCN(c2ncccn2)CC1 | 74.1 | 72.6 | 50.9 | 28.3* | 40.0
CCOC(=O)CS(=O)(=O)c1nc(-c2ccc(F)cc2)cc(C(F)(F)F)n1 | 2.9* | 23.5* | 100.9 | 4.4* | 95.2
CSCc1nnc(NC(=O)c2ccc(S(=O)(=O)N(CC(C)C)CC(C)C)cc2)o1 | / | / | 9.4 | / | 10.6
CC/C(=N\NC(=S)Nc1cc(C)ccc1C)c1ccc(OC(F)F)cc1 | / | / | 81.5 | / | 84.5
CC(C)c1cccc(C(C)C)c1NC(=O)COC(=O)c1ccc2c(c1)S(=O)(=O)c1ccccc1C2=O | / | / | 96.8 | / | 89.3
COC(=O)c1ccc2c(=O)n(Cc3ccco3)c(SCC(=O)Nc3ccccc3Cl)nc2c1 | 91.4 | 23.6* | 67.7 | 16.6* | 20.8
CN(C)N1C(=O)CC(NNC(=O)c2ccncc2)C1=O (configuration not stated) | / | / | 95.1 | / | 116.5
O=C(NCc1ccco1)C1CCN(S(=O)(=O)Cc2ccccc2)CC1 | 94.8 | 91.1 | 0.7* | 92.1 | 0.5*
O=C(CCSc1nc(-c2ccc3c(c2)OCO3)cc(C(F)(F)F)n1)NCc1ccccc1 | 99.1 | 90.5 | 83.3 | 23.4* | 79.7
COc1ccc(CN(C)CC(=O)Nc2cc(OC)c([N+](=O)[O-])cc2C)c(OC)c1 | / | / | 67.4 | / | 71.6
SMILES | Lung fibro prol | HUVEC prolif 384 | HCT116 bCat-KO | H69AR inhibit | HCT116 PTEN-null
O=Cc1c(Sc2ccccc2)nc2ccccn2c1=O | 64.3 | 69.0 | 46.1 | 2.6* | 60.1
O=C(/C=C/c1c(F)cccc1Cl)c1ccc(F)cc1 | / | / | 4.3* | / | 2.4*
O=C(COc1ccccc1)N1CCN(c2ncnc3c2cnn3-c2ccccc2)CC1 | 96.5 | 114.7 | 84.9 | 40.0* | 83.2
Cc1cc(C)n(-c2nc3c(c(=O)[nH]c(=O)n3C)n2C(C)C)n1 | 106.9 | 106.3 | 114.0 | 105.3 | 103.7
Cc1ccc(S(=O)(=O)/C(C#N)=C/c2c(N3CCC(C(N)=O)CC3)nc3c(C)cccn3c2=O)cc1 | 91.2 | 74.5 | 94.7 | 80.5 | 94.3
Cc1ccccc1OCc1nc2ccccc2c(=O)n1/N=C/c1cn[nH]c1-c1ccc(Br)cc1 | / | / | 19.3 | / | 2.7*
CCOc1cc(/C=N/N=C(\N)c2nonc2N)cc(Br)c1OCc1cccc2ccccc12 | 40.8* | 7.5* | 22.7 | 13.3* | 10.2
CC(=O)Nc1cccc(Oc2cc(C#N)c(C#N)cc2N2CCCCCC2)c1 | 89.8 | 70.2 | 68.7 | 31.6* | 75.9
c1ccc(-n2ncc3c(NCCCN4CCOCC4)ncnc32)cc1 | 106.0 | 95.5 | 92.6 | 84.2 | 88.0
CC1=C(C)/C(=N\OS(=O)(=O)c2ccccc2)C=CC1=O | 3.5* | 3.8* | 34.2 | 1.5* | 16.9
O=C(CSc1nc2ccccc2o1)Nc1nc2ccc(Br)cc2s1 | / | / | 95.8 | / | 102.4
Cc1nnc(SCC(=O)NC(C)(C)C)n1C1CCCCC1 | / | / | 101.1 | / | 91.8
Cc1ccc(OCCN2CCN(CC(O)Cn3c4ccccc4c4ccccc43)CC2)cc1 (configuration not stated) | / | / | 1.2* | / | 1.4*
CNC(=O)/C=C1\NC(C)(C)Cc2c1ccc1ccccc21 | 89.5 | 80.2 | 54.5 | 22.7* | 55.9
Oc1c(CN2CCc3ccccc3C2)cc(Cl)c2cccnc12 | 13.5* | 5.9* | 2.9* | 2.0* | 3.0*
Cc1cc(C)n(-c2nc3c(c(=O)n(Cc4ccc(Cl)c(Cl)c4)c(=O)n3C)n2C)n1 | 90.7 | 69.1 | / | 38.0* | /
COc1ccc(S(=O)(=O)Nc2ccc(O)c(Sc3ncn[nH]3)c2)cc1 | 92.0 | 86.4 | 97.5 | 91.8 | 88.9
c1ccc(-c2ccccc2-c2nc(-c3cccnc3)no2)cc1 | 95.0 | 75.9 | 96.7 | 76.3 | 84.7
CCc1nc(SCc2nc3ccccc3[nH]2)c2oc3ccccc3c2n1 | 90.0 | 79.2 | 68.7 | 39.7* | 47.5
COc1ccc(CN(C(=O)CSc2nnc(-c3c[nH]c4ccccc34)o2)c2ccc(F)cc2)cc1OC | 51.4 | 18.0* | 6.2 | 11.1* | 4.5
CCOC(=O)C1=C(CC)Nc2ccccc2N=C1NC(=O)Cn1cnc2ccccc2c1=O | 103.4 | 100.1 | 79.0 | 97.2 | 73.5
CCN(CC)S(=O)(=O)c1ccc(OC)c(NC(=S)Nc2cccc(C)c2C)c1 | / | / | 92.4 | / | 95.7
O=C(c1cn(-c2ccccc2)nc1-c1ccncc1)n1nnc2ccccc21 | / | 67.4 | / | 8.1* | /
O=C/C(=C\Nc1ccc(Cl)cn1)c1nc2ccccc2o1 | 105.1 | 80.2 | 89.6 | 93.4 | 87.1

Bioassay records from PubChem BioAssay.
